From PubChem BioAssay AID488910 (Broad Institute, 2010)
Out of some 20,000 compounds screened, about 25 (0.1%) were called active. This is one part of a sample in which actives are shown more often than they occur.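 Rule for the calls: active = mean replicate protection from cytokine-induced ATP loss at least 50% and at least 75% of replicates each reaching 50%; inconclusive = meets only one of the two criteria, mean or replicate share; inactive = fails both the mean and replicate share criteria.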

Assay: protection of INS-1E cells from cytokine death, primary screen, ATP luminescence, single point (AID 488910)
Settings: INS-1E cytokine-induced death, 48 h, at 10 µM, active compounds read high, normalised: neutral wells 0, positive control 100
In short: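 Assay system – rat INS-1E insulinoma cell line · Quantity – 8000 cells per well · Buffer or medium – RPMI without phenol red, 5% FBS · Schedule – 48 h co-treatment, 10 min post-lysis read · Technique – luminescent ATP assay (CellTiter-Glo)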

Row | Structure (SMILES) | protection from cytokine-induced ATP loss
1 | C[C@H](CO)N1C[C@H](C)[C@H](CN(C)Cc2ccccc2)Oc2ccc(NC(=O)CCCCCC(=O)Nc3ccccc3N)cc2C1=O | -0.781% (inactive)
2 | COc1ccc(NC(=O)N(C)C[C@@H]2Oc3ccc(NC(=O)CCCN(C)C)cc3CC(=O)N([C@H](C)CO)C[C@H]2C)cc1 | 7.7% (inactive)
3 | C[C@@H]1CN([C@H](C)CO)C(=O)c2cc(NC(=O)CCCCCC(=O)Nc3ccccc3N)ccc2O[C@H]1CN(C)C(=O)Nc1ccc(C(F)(F)F)cc1 | 1.3% (inactive)
4 | C[C@@H]1CCCCO[C@H](CN(C)CC2CC2)[C@@H](C)CN([C@H](C)CO)C(=O)c2cc(NC(=O)Cc3ccccc3)ccc2O1 | -0.194% (inactive)
5 | C[C@@H]1CN([C@@H](C)CO)C(=O)c2cccc(NC(=O)Nc3cccc4ccccc34)c2O[C@@H]1CN(C)CC1CC1 | 2.15% (inactive)
6 | C[C@@H]1CCCCO[C@H](CN(C)Cc2ccccc2)[C@@H](C)CN([C@H](C)CO)C(=O)c2cc(NC(=O)Cc3ccccc3)ccc2O1 | -13% (inactive)
7 | C[C@@H]1CCCCO[C@H](CN(C)C(=O)c2ccccc2)[C@@H](C)CN([C@H](C)CO)C(=O)c2cc(NC(=O)Nc3cccc4ccccc34)ccc2O1 | -1.39% (inactive)
8 | O=C(N/N=C/c1ccc(Oc2ccccc2)cc1)c1ccccn1 | 4.62% (inactive)
9 | C[C@@H]1CN([C@@H](C)CO)C(=O)c2cccc(NC(=O)Nc3ccc(F)cc3)c2O[C@@H]1CN(C)C(=O)Nc1ccccc1 | 7.56% (inactive)
10 | C[C@@H]1CN([C@H](C)CO)C(=O)Cc2cc(NC(=O)Cn3cnnn3)ccc2O[C@H]1CN(C)Cc1ccc(C(F)(F)F)cc1 | 1.99% (inactive)
11 | C[C@H]1CN([C@@H](C)CO)C(=O)c2cccc(NC(=O)c3ccncc3)c2O[C@@H]1CN(C)C | 7.37% (inactive)
12 | C[C@H]1CN([C@@H](C)CO)C(=O)c2cccc(NC(=O)C3CCOCC3)c2O[C@H]1CN(C)S(C)(=O)=O | 10.3% (inactive)
13 | Cc1ccc(S(=O)(=O)Nc2ccc3c(c2)C(=O)N([C@H](C)CO)C[C@H](C)[C@H](CN(C)Cc2ccc(C(=O)Nc4ccccc4N)cc2)OCCCC[C@@H](C)O3)cc1 | 1.83% (inactive)
14 | COc1cc(Br)cc(/C=N/NC(=O)c2ccccn2)c1O | -83.9% (inactive)
15 | CC(C)NC(=O)Nc1ccc2c(c1)C(=O)N([C@@H](C)CO)C[C@@H](C)[C@H](CN(C)Cc1ccc(Cl)c(Cl)c1)O2 | -9.43% (inactive)
16 | CC(C)NC(=O)Nc1cccc2c1O[C@@H](CN(C)Cc1ccc(C(=O)O)cc1)[C@@H](C)CN([C@H](C)CO)C2=O | 5.94% (inactive)
17 | COc1ccc(NC(=O)N(C)C[C@H]2Oc3ccc(NC(=O)Nc4ccc5c(c4)OCO5)cc3C(=O)N([C@H](C)CO)C[C@H]2C)cc1 | 3.2% (inactive)
18 | C[C@H](CO)N1C[C@H](C)[C@H](CN(C)Cc2ccc(Oc3ccccc3)cc2)Oc2c(NC(=O)CCCCCC(=O)Nc3ccccc3N)cccc2C1=O | -9.83% (inactive)
19 | C[C@H](CO)N1C[C@H](C)[C@H](CN(C)Cc2ccncc2)Oc2ccc(NC(=O)C3CCCCC3)cc2CC1=O | -9.96% (inactive)

Row | Structure (SMILES) | protection from cytokine-induced ATP loss
20 | C[C@@H]1CN([C@@H](C)CO)C(=O)c2cc(NC(=O)CCN3CCOCC3)ccc2O[C@H]1CN(C)C(=O)NC1CCCCC1 | 5.18% (inactive)
21 | Cc1ccc(S(=O)(=O)Nc2ccc3c(c2)C(=O)N([C@@H](C)CO)C[C@@H](C)[C@H](CN(C)CC2CC2)O3)cc1 | -3.86% (inactive)
22 | C[C@@H]1CN([C@@H](C)CO)C(=O)Cc2cc(NS(=O)(=O)c3cccs3)ccc2O[C@@H]1CN(C)S(=O)(=O)c1ccc(F)cc1 | 4.38% (inactive)
23 | CC(C)NC(=O)N(C)C[C@H]1Oc2ccc(NS(C)(=O)=O)cc2CC(=O)N([C@@H](C)CO)C[C@@H]1C | 2.48% (inactive)
24 | Cc1ccc(S(=O)(=O)N(C)C[C@@H]2Oc3c(NS(C)(=O)=O)cccc3C(=O)N([C@@H](C)CO)C[C@H]2C)cc1 | -1.18% (inactive)
25 | C[C@@H]1CN([C@@H](C)CO)C(=O)c2cc(NC(=O)CCCN(C)C)ccc2O[C@H]1CN(C)Cc1ccccc1 | -3.08% (inactive)
26 | Cc1noc(C)c1NC(=O)N(C)C[C@@H]1Oc2ccc(NS(=O)(=O)c3ccc(Cl)cc3)cc2C(=O)N([C@@H](C)CO)C[C@H]1C | 5.78% (inactive)
27 | C[C@@H]1CN([C@H](C)CO)C(=O)c2cccc(NC(=O)C3CCCCC3)c2O[C@@H]1CN(C)C(=O)NC1CCCCC1 | 6.03% (inactive)
28 | COc1cc(/C=C/C=N/NC(=O)CCCCCC(=O)Nc2ccccc2O)ccc1O | -1.89% (inactive)
29 | CNC[C@@H]1Oc2ccc(NS(=O)(=O)c3c(C)noc3C)cc2CC(=O)N([C@@H](C)CO)C[C@@H]1C | 0.843% (inactive)
30 | COc1ccc(NC(=O)N(C)C[C@H]2Oc3c(NC(=O)Nc4cccc5ccccc45)cccc3C(=O)N([C@H](C)CO)C[C@@H]2C)cc1 | -0.252% (inactive)
31 | C[C@H](CO)N1C[C@H](C)[C@@H](CN(C)C(=O)Nc2ccccc2)Oc2c(NC(=O)CCCCCC(=O)Nc3ccccc3N)cccc2C1=O | 4.22% (inactive)
32 | COc1ccc(NC(=O)N(C)C[C@H]2Oc3c(NC(=O)C4CC4)cccc3C(=O)N([C@@H](C)CO)C[C@@H]2C)cc1 | -1.85% (inactive)
33 | C[C@H](CO)N1C[C@H](C)[C@H](CN(C)CC2CC2)Oc2ccc(NC(=O)CCN3CCOCC3)cc2C1=O | -6.34% (inactive)
34 | Cc1noc(C)c1NC(=O)N(C)C[C@H]1Oc2c(NS(=O)(=O)c3cccs3)cccc2C(=O)N([C@@H](C)CO)C[C@@H]1C | 3.62% (inactive)
35 | CC(C)NC(=O)N(C)C[C@H]1Oc2c(NC(=O)Nc3ccc(F)cc3)cccc2C(=O)N([C@@H](C)CO)C[C@@H]1C | 12.3% (inactive)
36 | COc1ccc(NC(=O)Nc2ccc3c(c2)C(=O)N([C@H](C)CO)C[C@H](C)[C@@H](CN(C)C(=O)NC2CCCCC2)OCCCC[C@@H](C)O3)cc1 | 14.1% (inactive)
37 | CC(C)NC(=O)N(C)C[C@H]1Oc2c(NS(C)(=O)=O)cccc2C(=O)N([C@@H](C)CO)C[C@H]1C | 12.8% (inactive)
38 | Cc1noc(C)c1NC(=O)N(C)C[C@@H]1Oc2ccc(NS(C)(=O)=O)cc2C(=O)N([C@@H](C)CO)C[C@@H]1C | 1.81% (inactive)

Row | Structure (SMILES) | protection from cytokine-induced ATP loss
39 | Cc1noc(C)c1S(=O)(=O)N(C)C[C@H]1OCCCC[C@@H](C)Oc2ccc(NC(=O)C3CCCCC3)cc2C(=O)N([C@H](C)CO)C[C@@H]1C | 8.15% (inactive)
40 | C[C@H]1CN([C@@H](C)CO)C(=O)Cc2cc(NC(=O)Nc3ccc(C(F)(F)F)cc3)ccc2O[C@@H]1CN(C)S(=O)(=O)c1ccc(Cl)cc1 | -4.37% (inactive)
41 | Cc1noc(C)c1S(=O)(=O)Nc1ccc2c(c1)CC(=O)N([C@H](C)CO)C[C@H](C)[C@H](CN(C)S(=O)(=O)c1cn(C)cn1)O2 | 15.3% (inactive)
42 | C[C@@H]1CN([C@H](C)CO)C(=O)c2cccc(NC(=O)Nc3ccc4c(c3)OCO4)c2O[C@H]1CN(C)S(=O)(=O)c1ccc(Cl)cc1 | -2.56% (inactive)
43 | Cc1noc(C)c1NC(=O)Nc1ccc2c(c1)C(=O)N([C@@H](C)CO)C[C@H](C)[C@@H](CN(C)C(=O)Nc1ccccc1)O2 | -2.87% (inactive)
44 | CNC[C@H]1Oc2ccc(NC(=O)C3CCCCC3)cc2C(=O)N([C@H](C)CO)C[C@@H]1C | 1.62% (inactive)
45 | Cc1ccc(S(=O)(=O)N(C)C[C@@H]2Oc3c(NS(=O)(=O)c4ccc(F)cc4)cccc3C(=O)N([C@@H](C)CO)C[C@H]2C)cc1 | 15.4% (inactive)
46 | COc1ccc(NC(=O)Nc2ccc3c(c2)C(=O)N([C@H](C)CO)C[C@H](C)[C@H](CN(C)C(=O)Nc2c(C)noc2C)OCCCC[C@@H](C)O3)cc1 | 12% (inactive)
47 | C[C@@H]1CN([C@H](C)CO)C(=O)c2cc(NC(=O)CCCCCC(=O)Nc3ccccc3N)ccc2O[C@@H]1CN(C)Cc1ccncc1 | 6.45% (inactive)
48 | CC(C)NC(=O)Nc1ccc2c(c1)C(=O)N([C@@H](C)CO)C[C@@H](C)[C@H](CN(C)C(=O)NC1CCCCC1)O2 | 4.32% (inactive)
49 | C[C@@H]1CN([C@@H](C)CO)C(=O)Cc2cc(NC(=O)Nc3ccc(F)cc3)ccc2O[C@@H]1CN(C)S(=O)(=O)c1ccccc1 | 13.1% (inactive)
50 | CC(C)NC(=O)N(C)C[C@@H]1Oc2c(cccc2N(C)C)C(=O)N([C@@H](C)CO)C[C@H]1C | 10.2% (inactive)
51 | C[C@@H]1CCCCO[C@@H](CN(C)CC2CC2)[C@@H](C)CN([C@H](C)CO)C(=O)c2cc(NC(=O)Nc3cccc4ccccc34)ccc2O1 | -7.95% (inactive)
52 | CNC[C@H]1Oc2ccc(NS(=O)(=O)c3cn(C)cn3)cc2C(=O)N([C@@H](C)CO)C[C@@H]1C | -1.06% (inactive)
53 | C[C@H](CO)N1C[C@H](C)[C@H](CN(C)S(C)(=O)=O)Oc2ccc(NC(=O)Nc3ccc(F)cc3)cc2C1=O | 2.55% (inactive)
54 | Cc1ccc(S(=O)(=O)Nc2ccc3c(c2)C(=O)N([C@@H](C)CO)C[C@H](C)[C@H](CN(C)C(=O)Nc2ccc(C(F)(F)F)cc2)O3)cc1 | -7.22% (inactive)
55 | C[C@@H]1CN([C@@H](C)CO)C(=O)c2cccc(NS(=O)(=O)c3cccs3)c2O[C@@H]1CN(C)CC1CC1 | -3.04% (inactive)
56 | Cc1ccc(S(=O)(=O)Nc2ccc3c(c2)CC(=O)N([C@H](C)CO)C[C@@H](C)[C@H](CN(C)S(=O)(=O)c2c(C)noc2C)O3)cc1 | 3.93% (inactive)
